Data set [1] deals with HCT-116. Nature of the data set: Downregulation of SF2 mRNA expression in human HCT-116 cells at 100 to 500 nM incubated for 24 hrs by qRT-PCR analysis. It counts as functional, cell-based. The note with it: dose 100-500 nM. The method in brief: (§1)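 HCT-116 cells in supplemented McCoy's 5a with 0.5% DMSO, treated 24 h at 100, 250 or 500 nM; untreated cells as control. Total RNA isolated, 1 µg DNase I-treated, reverse transcribed. qPCR on 5 ng cDNA with 2.5 µM each primer, 40 cycles of 95 °C 30 s, 55 °C 60 s, 72 °C 60 s. Splice-event primers for intron retention or exon skipping; SF2 primers measure total expression. 2^-CT method relative to GAPDH, untreated set at 1.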

The subject of data set [2] is HCT-116. The data set is described as follows: Downregulation of PLK-1 mRNA expression in human HCT-116 cells at 100 to 500 nM incubated for 24 hrs by qRT-PCR analysis. It counts as functional, cell-based. The note with it: dose 100-500 nM. The gist of the method: as §1
Data set [3] is described as follows: Cytotoxicity against human HCT-116 cells assessed as cell growth inhibition incubated for 72 hrs by MTS assay. It counts as toxicity, cell-based. The gist of the method: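 HCT-116 cells (ATCC; split every other day, no more than five generations, mycoplasma-tested) plated at 5 × 10³ cells/well in supplemented McCoy's 5a and grown 24 h at 37 °C, 5% CO₂. Compound added from DMSO (0.5% DMSO final) for 72 h. Cells washed with PBS, MTS reagent added for 2 h at 37 °C, A490 read against A690. GI₅₀ fitted from dose curves of 3 biological replicates.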

Data set [4] has as its system HCT-116. The data set is described as follows: Cytotoxicity against human HCT-116 cells assessed as reduction in cell viability at 2.6 uM incubated for 4 hrs by MTS assay. It counts as toxicity, cell-based. The note with it: hct-116, 4 h.
For data set [5], the system named is HCT-116. The data set is described as follows: Cytotoxicity against human HCT-116 cells assessed as reduction in cell viability at 500 nM incubated for 24 hrs by MTS assay. The format is toxicity, cell-based. The settings on record: hct-116, 24 h, 0.5 µM. The gist of the method:
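HCT-116 cells plated at 5 × 10³ cells/well in supplemented McCoy's 5a and grown 24 h at 37 °C, 5% CO₂. Compound given at 500 nM, the top dose of the 24 h splicing series, in 0.5% DMSO for 24 h. Cells washed with PBS, MTS reagent added for 2 h at 37 °C, A490 read against A690.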

The subject of data set [6] is DNAJB1 pre-mRNA. Nature of the data set: Modulation of splicing in DNAJB1 pre-mRNA in human HCT-116 cells assessed as intron 2 retention at 100 to 500 nM incubated for 24 hrs by qRT-PCR analysis. The format is functional, cell-based. The note with it: dose 100-500 nM. The method in brief:
as §1

Data set [7] has as its system SF3A3 pre-mRNA. Nature of the data set: Modulation of splicing in SF3A3 pre-mRNA in human HCT-116 cells assessed as intron 5 retention level at 2.6 uM incubated for 4 hrs by qRT-PCR analysis. The format is functional, cell-based. The note with it: filed as modulator.
The subject of data set [8] is SF3B1 pre-mRNA. The data set is described as follows: Modulation of splicing in SF3B1 pre-mRNA in human HCT-116 cells assessed as intron 13 retention level at 2.6 uM incubated for 4 hrs by qRT-PCR analysis. It counts as functional, cell-based. The settings on record: filed as modulator. The gist of the method: (§2)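 HCT-116 cells in supplemented McCoy's 5a, compound added from DMSO stock to a final 0.5% DMSO, 4 h at a single standardized concentration per analogue. Total RNA isolated and DNase-treated (1 µg). qPCR used 2.5 µM each primer on 5 ng cDNA, 40 cycles. Intron retention was computed by the 2^-CT method relative to GAPDH and expressed versus untreated cells set to 1.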

Data set [9] has as its system DNAJB1 pre-mRNA. Nature of the data set: Modulation of splicing in DNAJB1 pre-mRNA in human HCT-116 cells assessed as intron 2 retention level at 2.6 uM incubated for 4 hrs by qRT-PCR analysis. The format is functional, cell-based. The settings on record: filed as modulator.
For data set [10], the system named is SF3A1 pre-mRNA. The data set is described as follows: Modulation of splicing in SF3A1 pre-mRNA in human HCT-116 cells assessed as intron 6 retention level at 2.6 uM incubated for 4 hrs by qRT-PCR analysis. It counts as functional, cell-based. The settings on record: filed as modulator.
Data set [11] relates to SF3B2 pre-mRNA. Nature of the data set: Modulation of splicing in SF3B2 pre-mRNA in human HCT-116 cells assessed as intron 10 retention level at 2.6 uM incubated for 4 hrs by qRT-PCR analysis. The format is functional, cell-based. The settings on record: filed as modulator. The gist of the method:
as §2

For data set [12], the system named is HCT-116. Nature of the data set: Downregulation of SF3 mRNA expression in human HCT-116 cells at 2.6 uM incubated for 4 hrs by qRT-PCR analysis. It counts as functional, cell-based.
For data set [13], the system named is SF3A3 pre-mRNA. Nature of the data set: Modulation of splicing in SF3A3 pre-mRNA in human HCT-116 cells assessed as intron 5 retention at 100 to 500 nM incubated for 24 hrs by qRT-PCR analysis. The format is functional, cell-based. The settings on record: filed as modulator, dose 100-500 nM. The gist of the method:
as §1

In data set [14] the test system is SF3B2 pre-mRNA. The data set is described as follows: Modulation of splicing in SF3B2 pre-mRNA in human HCT-116 cells assessed as intron 10 retention at 100 to 500 nM incubated for 24 hrs by qRT-PCR analysis. The settings on record: dose 100-500 nM. It counts as functional, cell-based. The gist of the method: (§3)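 HCT-116 cells in supplemented McCoy's 5a with 0.5% final DMSO were treated for 24 h at 100, 250 or 500 nM. Total RNA isolated and DNase-treated (1 µg). qPCR used 2.5 µM each primer on 5 ng cDNA, 40 cycles. Intron retention was computed by the 2^-CT method relative to GAPDH and expressed versus untreated cells set to 1.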

Data set [15] has as its system HCT-116. Nature of the data set: Effect on AURKA mRNA expression in human HCT-116 cells at 100 to 500 nM incubated for 24 hrs by qRT-PCR analysis. It counts as functional, cell-based. The note with it: dose 100-500 nM. The method in brief:
as §1

For data set [16], the system named is HCT-116. The data set is described as follows: Cytotoxicity against human HCT-116 cells assessed as reduction in cell viability at 42 nM incubated for 4 hrs by MTS assay. It counts as toxicity, cell-based. The note with it: hct-116, 4 h, 0.042 µM.
The test system of data set [17] is SF3A3 pre-mRNA. The data set is described as follows: Modulation of splicing in SF3A3 pre-mRNA in human HCT-116 cells assessed as intron 5 retention level at 42 nM incubated for 4 hrs by qRT-PCR analysis. It counts as functional, cell-based. The settings on record: filed as modulator.
In data set [18] the test system is SF3B1 pre-mRNA. Nature of the data set: Modulation of splicing in SF3B1 pre-mRNA in human HCT-116 cells assessed as intron 13 retention level at 42 nM incubated for 4 hrs by qRT-PCR analysis. The format is functional, cell-based. The settings on record: filed as modulator. The method in brief: as §2
In data set [19] the test system is DNAJB1 pre-mRNA. Nature of the data set: Modulation of splicing in DNAJB1 pre-mRNA in human HCT-116 cells assessed as intron 2 retention level at 42 nM incubated for 4 hrs by qRT-PCR analysis. The format is functional, cell-based. The settings on record: filed as modulator.
Data set [20] has as its system SF3A1 pre-mRNA. Nature of the data set: Modulation of splicing in SF3A1 pre-mRNA in human HCT-116 cells assessed as intron 6 retention level at 42 nM incubated for 4 hrs by qRT-PCR analysis. It counts as functional, cell-based. The settings on record: filed as modulator.
For data set [21], the system named is SF3B2 pre-mRNA. The data set is described as follows: Modulation of splicing in SF3B2 pre-mRNA in human HCT-116 cells assessed as intron 10 retention level at 42 nM incubated for 4 hrs by qRT-PCR analysis. The note with it: filed as modulator. The format is functional, cell-based. The method in brief: as §2
Another data set concerns AURKA pre-mRNA. The data set is described as follows: Modulation of splicing in AURKA pre-mRNA in human HCT-116 cells assessed as effect on exon 4 skipping at 42 nM incubated for 4 hrs by qRT-PCR analysis. The format is functional, cell-based. The settings on record: filed as modulator.
Data set [22] concerns DNAJB1 pre-mRNA. The data set is described as follows: Modulation of splicing in DNAJB1 pre-mRNA in human HCT-116 cells assessed as reduction in intron 2 retention level at 100 to 500 nM incubated for 24 hrs by qRT-PCR analysis. It counts as functional, cell-based. The note with it: filed as modulator, dose 100-500 nM. The gist of the method: as §1
Data set [23] concerns SF3B2 pre-mRNA. Nature of the data set: Modulation of splicing in SF3B2 pre-mRNA in human HCT-116 cells assessed as increase in intron 10 retention level incubated for 24 hrs by qRT-PCR analysis. The format is functional, cell-based. The note with it: filed as modulator, dose 100-500 nM. The method in brief: as §3
The test system of data set [24] is SF3B1 pre-mRNA. Nature of the data set: Modulation of splicing in SF3B1 pre-mRNA in human HCT-116 cells assessed as increase in intron 13 retention level incubated for 24 hrs by qRT-PCR analysis. The format is functional, cell-based. The note with it: filed as modulator, dose 100-500 nM. The gist of the method: as §3

This is an account of results in ChEMBL document CHEMBL5338772, “Stereochemical Control of Splice Modulation in FD-895 Analogues” (J Med Chem, 2023).

The source made the active and inactive calls. The rule behind the calls is not given here.

Regarding `CC[C@H](OC)[C@@H](C)[C@H]1O[C@@H]1[C@@H](O)[C@H](C)/C=C/C=C(\C)[C@H]1OC(=O)C[C@@H](O)CC[C@@](C)(O)[C@@H](OC(C)=O)/C=C/[C@@H]1C`, the result in the data set with HCT-116 [1], in the data set with DNAJB1 pre-mRNA [6] and in the data set on SF3B2 pre-mRNA [14] was inactive. Further, the result in the data set on HCT-116 [2], with HCT-116 [12], with SF3A3 pre-mRNA [13] and in the data set on HCT-116 [15] was Active. Also, the GI50 at 72 h in [3] is 0.143 µM. Also, the Activity entry with HCT-116 [4] is “Non-Toxic”; in the data set on HCT-116 [5], “Non-Toxic”; in the data set on SF3A3 pre-mRNA [7], less than 3; in the data set with SF3B1 pre-mRNA [8] it was less than 3; with DNAJB1 pre-mRNA [9], greater than 3; with SF3A1 pre-mRNA [10] it was greater than 3. For the same compound, in the data set on SF3B2 pre-mRNA [11], the Activity was greater than 3.
As to `CC[C@H](OC)[C@@H](C)[C@H]1O[C@@H]1[C@@H](O)[C@H](C)/C=C/C=C(\C)[C@H]1OC(=O)C[C@H](O)CC[C@@](C)(O)[C@@H](OC(C)=O)/C=C/[C@@H]1C`, the result with HCT-116 [1] and in the data set on HCT-116 [2] was inactive. The GI50 at 72 h in [3] is 0.0022 µM. The Activity entry with HCT-116 [16] was “Non-Toxic”; in the data set with HCT-116 [5] it was “Non-Toxic”; with SF3A3 pre-mRNA [17] it was less than 3; with SF3B1 pre-mRNA [18], less than 3; in the data set on DNAJB1 pre-mRNA [19], greater than 3; with SF3A1 pre-mRNA [20] it was greater than 3. The figures for the Activity with SF3B2 pre-mRNA [21], in the data set with SF3B2 pre-mRNA [23] and in the data set on SF3B1 pre-mRNA [24] were greater than 3, “Dose-Dependent Effect” and “Dose-Dependent Effect”, respectively. For the same compound, the result in the data set with AURKA pre-mRNA and in the data set on DNAJB1 pre-mRNA [22] was Active.
